Results reported in ChEMBL document CHEMBL1136302, “Modified 3-alkyl-1,8-dibenzylxanthines as GTP-competitive inhibitors of phosphoenolpyruvate carboxykinase” (Bioorg Med Chem Lett, 2003).

experiment: Inhibitory activity against human cytosolic phosphoenolpyruvate carboxykinase (PEPCK) enzyme at a concentration of 500 uM
Outline: (§1)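 The same coupled GST-PEPCK assay was run in 30 mM potassium phosphate pH 7.6 at room temperature. It used 0.3 mM each of GTP and OAA, plus Mg2+/Mn2+, ADP, NADH and BSA, with pyruvate kinase and lactate dehydrogenase coupling. Rate was read at 340 over 20 min. Percent inhibition is given at the highest concentration tested, as the duplicate average.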

In order of falling inhibition:
1. C=CCn1c(=O)c2[nH]cnc2n(CCCC)c1=O  39%
2. C=CCn1c(=O)c2c(nc(C)n2CC)n(CCCC)c1=O  34%
3. C=CCn1c(=O)c2[nH]c(-c3ccc(NC(C)=O)cc3)nc2n(CCCC)c1=O  1.7%

experiment: Inhibitory activity against human cytosolic phosphoenolpyruvate carboxykinase (PEPCK) enzyme at a concentration of 25 uM; outline: as §1

In order of falling inhibition:
1. CCCCn1c(=O)n(Cc2cccc(F)c2)c(=O)c2[nH]c(Cc3ccc(NC(C)=O)cc3)nc21  46%
2. CCCCn1c(=O)n(CCOC)c(=O)c2[nH]c(Cc3ccc(NC(C)=O)cc3)nc21  36%
3. C=CCn1c(=O)c2[nH]c(Cc3ccccc3)nc2n(CCCC)c1=O  29%

experiment: Inhibitory activity against human cytosolic phosphoenolpyruvate carboxykinase (PEPCK) enzyme
Outline: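 Recombinant human cytosolic GST-PEPCK at room temperature in 30 mM potassium phosphate pH 7.6 with 0.3 mM GTP, 0.3 mM OAA, 3 mM MgCl2, 0.075 mM MnCl2, 1 mM DTT, 0.2 mM ADP, 1 mM NADH and 1 mg/mL BSA. Coupled to pyruvate kinase and lactate dehydrogenase (0.9 U/mL each). Absorbance change at 340 read over 20 min. Eight concentrations in duplicate, averaged; IC50 derived.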

In order of rising IC50:
1. CCCCn1c(=O)n(Cc2ccccc2F)c(=O)c2[nH]c(Cc3ccc(NC(C)=O)cc3)nc21  2.11 µM
2. CCCCn1c(=O)n(Cc2ccccc2)c(=O)c2[nH]c(Cc3ccc(NC(C)=O)cc3)nc21  8.15 µM
3. C=CCn1c(=O)c2[nH]c(Cc3ccc(N)cc3)nc2n(CCCC)c1=O  37 µM
4. C=CCn1c(=O)c2[nH]c(CC)nc2n(CCCC)c1=O  100 µM
5. C=CCn1c(=O)c2[nH]c(C)nc2n(CCCC)c1=O  225 µM
6. CCCCn1c(=O)n(CCC)c(=O)c2[nH]c(C)nc21  375 µM
